High-throughput results: PubChem, several laboratories
Compounds with a hit are over-represented: about 2.3% of the library has one in this group of screens.
Calb FLC – C. albicans growth inhibition with fluconazole, primary screen, CaCi-2 strain, Alamar Blue fluorescence. hit rate 0.57% among 300,000. growth inhibition, % (no concentration beside the values). C. albicans CaCi-2 (fluconazole-resistant clinical isolate) + fluconazole, 48 h. AID 1979, 2009;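 active means growth inhibition above about 58% in most replicates, limit read from the data, passing the limit was not always enough; inconclusive means exactly half the replicates above a set limit; inactive means most replicates below a set limit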;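 further: all wells also contain fluconazole at 8 µg/ml as a sub-toxic cotreatment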
ARFGAP1 inh – inhibitors of rat ARFGAP1 GAP activity, primary screen, biochemical, fluorescence polarization, GDP tracer | inhibition, % at 16.5 µM | hit rate 0.26% among 360,000 | ADP-ribosylation factor GTPase-activating protein 1 (Rattus norvegicus), Q62848 | Arfgap1-stimulated ARF1 GTP hydrolysis, GDP FP detection;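 active means inhibition above a per-plate limit, mean inhibition of low control wells plus 3 SD, cut at about 25% in these data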
Target sequence (Q62848 1-136 limits assumed): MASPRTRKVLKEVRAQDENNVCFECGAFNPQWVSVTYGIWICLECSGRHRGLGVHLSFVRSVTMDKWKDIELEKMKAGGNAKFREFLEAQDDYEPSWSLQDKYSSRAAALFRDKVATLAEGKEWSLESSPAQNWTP
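Material: rat Arfgap1 catalytic domain, aa 1-136; also added: human ARF1(Δ1-17)-GTP substrate; compound dosing: one concentration, 16.5 µM, DMSO 1.26%; incubation: GTP hydrolysis reaction 2 h at 25 °C; measured by: Tracer-displacement fluorescence polarization with EDTA stop, 620/688 nm; evaluation: % inhibition from polarization; repeats: one replicate per compound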
ASAP1 GAP inh – inhibitors of human ASAP1 ArfGAP activity, primary screen, biochemical, fluorescence polarization; AID 624377, 2012; inhibition, % at 16.5 µM; ASAP1-stimulated ARF1 GTP hydrolysis, GDP FP detection; hit rate 0.19% among 360,000; Arf-GAP with SH3 domain, ANK repeat and PH domain-containing protein 1 (Homo sapiens), …; in the data active means inhibition above about 25%
SKKanGAS inh – S. pyogenes SKKanGAS growth inhibitors in kanamycin, primary screen, streptokinase expression inhibitor project, SKKanGAS strain, BacTiter-Glo luminescence | AID 1662, 2009 | hit rate 1.3% among 300,000 | inhibition, % at 7.5 µM | 6 h;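 active means mean replicate score, as percent of positive control median, at least 50; inconclusive means mean below 50 but one replicate at or above 50; inactive means mean and every replicate below 50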;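 further: strain carries kanamycin resistance gene driven by streptokinase promoter and grows in 40 µg/ml kanamycin; loss of luminescence reflects streptokinase promoter inhibition or plain growth inhibition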
HGIII-sPLA2 inh – human group III sPLA2 inhibitors, primary screen, biochemical, QFRET, BODIPY PC-A2 liposome substrate; Group 3 secretory phospholipase A2 (Homo sapiens), Q9NZ20; QFRET BODIPY PC-A2 liposome hydrolysis, fluorescence; inhibition, % at 12.2 µM; hit rate 0.56% among 370,000;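 active means inhibition above mean plus 3 SD of compounds lying within the high and low control bounds, cut at about 19% in these data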
Target sequence (Q9NZ20 whole entry, looked up): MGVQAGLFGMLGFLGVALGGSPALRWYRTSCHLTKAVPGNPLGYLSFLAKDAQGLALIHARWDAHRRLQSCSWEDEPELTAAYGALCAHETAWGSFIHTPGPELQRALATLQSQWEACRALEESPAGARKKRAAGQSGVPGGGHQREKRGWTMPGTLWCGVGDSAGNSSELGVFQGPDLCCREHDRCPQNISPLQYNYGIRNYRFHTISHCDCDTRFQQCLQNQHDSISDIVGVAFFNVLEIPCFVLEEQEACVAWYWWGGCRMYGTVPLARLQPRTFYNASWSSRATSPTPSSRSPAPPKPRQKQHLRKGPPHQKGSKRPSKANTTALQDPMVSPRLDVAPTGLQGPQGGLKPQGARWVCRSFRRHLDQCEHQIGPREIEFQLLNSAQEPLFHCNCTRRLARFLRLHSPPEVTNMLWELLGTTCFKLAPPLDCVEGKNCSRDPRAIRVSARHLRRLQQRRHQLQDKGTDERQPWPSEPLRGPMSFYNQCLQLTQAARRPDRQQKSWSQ
ASAP1 GAP conf – ASAP1 GAP activity inhibitors, confirmation, biochemical, fluorescence polarization, human, triplicate. shares compounds with ASAP1 GAP inh. ASAP1-stimulated Arf1 GTPase, GDP fluorescence polarization. inhibition, % at 16.5 µM. hit rate 37% among 620. AID 624431, 2012;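 active means mean inhibition over triplicates exceeds the hit threshold derived for the earlier primary screening run, cut at about 25% in these data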
Numbers stand for hits; n = inactive; u = inconclusive; x = no result shown.

SMILES | Calb FLC | ARFGAP1 inh | ASAP1 GAP inh | SKKanGAS inh | HGIII-sPLA2 inh | ASAP1 GAP conf
C(=N\Nc1ccc2ccccc2n1)/c1ccc2c(c1)OCCO2 | n | n | n | n | n | x
CC(=O)CC[C@@H]1CC[C@]2(CCCN(C(=O)c3ccccc3)C2)O1 | x | x | x | x | n | x
O=C(Nc1ccc2oc(=O)ccc2c1)c1ccc(-c2ccc(Cl)cc2)o1 | n | n | 48 | n | n | 69
CC(=O)N(C)c1ccc(NC(=O)Nc2ccc(C)c(C)c2)cc1 | n | n | 27 | n | n | n
CCn1c(COc2ccc(Cl)cc2)nnc1SCC(=O)Nc1ccccc1-c1ccccc1 | x | x | x | x | n | x
COc1ccc2cc3c(N)nn(C(=O)c4ccc(Cl)c([N+](=O)[O-])c4)c3nc2c1 | n | n | 72.7 | n | n | 118.0
Cc1ccc(-c2csc(NC(=O)COc3ccc(N(C)S(=O)(=O)c4ccc(C)cc4)cc3)n2)cc1 | n | n | 25 | n | n | n
O=C(Oc1ccc(C(=S)N2CCOCC2)cc1Cl)c1ccccc1F | n | n | n | n | n | x
CC1=C(C(=O)N2CCOCC2)CC(CC(=O)NC2CC2)C(=O)N1Cc1ccc(F)cc1 (stereo unspecified) | x | n | n | x | n | x
O=C1NC[C@@H](CCCCN2C[C@H](Cc3ccccc3)N(CCc3ccc(O)cc3)C(=O)C2=O)N(CC2CCCCC2)C1=O | x | n | n | x | n | x
N#Cc1c(-c2cccc(Br)c2)cc(-c2cccnc2)nc1N | n | n | 28 | n | n | n
Cc1ccc(NC(=O)CN2C(=O)S/C(=C\c3cc(Cl)c(OCC(=O)O)c(Cl)c3)C2=O)cc1 | n | 37 | 65 | n | n | 75
COc1ccc(/C=C2\SC(N)=NC2=O)cc1Br | n | n | n | n | n | x
Cc1ccc(C(=O)NCCC2=CCCCC2)cc1S(=O)(=O)N1CCCCC1 | n | n | 28 | n | n | n
COc1ccccc1NC(=O)Cn1nnc(-c2ccccc2NC(=O)c2ccco2)n1 | n | n | 28 | n | n | n
Cc1ccc(-c2nnc(N(C)C(=O)c3cccnc3)s2)cn1 | n | n | 25.6 | n | n | n
COc1ccc(/C=N/NC(=O)c2cccc(NC(C)=O)c2)c(OC)c1 | n | n | n | n | n | x
C[C@@H]1NC(=O)[C@H]2C[C@@]3(c4ccccc4)c4ccccc4N[C@H]3N2C1=O | x | x | x | x | n | x
COC(=O)c1cccc(Nc2nc(-c3ccncc3)nc3ccccc23)c1 | n | n | 27.6 | n | n | 57.1
CCN(C(=S)NCc1ccccc1)c1cccc2ccccc12 | n | n | 25 | n | n | n
COc1ccc(S[C@]2(C(=O)N3CCCC3)CC(=O)N(c3ccc4c(ccn4C)c3)[C@@H]2c2ccc(OC)cc2)cc1 | x | x | x | x | n | x
COc1ccc(OC)c(N=c2ssnc2Cl)c1 | n | n | n | n | n | x
O=C(COc1ccc(/C=N/NC(=O)c2ccncc2)cc1)Nc1cccc([N+](=O)[O-])c1 | n | n | 29.1 | n | n | n
Cc1ccc(NC(=O)OCCN2CCN(S(=O)(=O)c3ccc(C)cc3)CCC2=O)cc1 | n | n | n | n | n | x
Cc1c(C(=O)Oc2ccc(-c3cnc4ccccc4n3)cc2)cccc1[N+](=O)[O-] | n | n | 25 | n | n | n
SMILES | Calb FLC | ARFGAP1 inh | ASAP1 GAP inh | SKKanGAS inh | HGIII-sPLA2 inh | ASAP1 GAP conf
CC1=CC2=NC(=O)/C(=C\c3ccc(-c4ccc(Cl)cc4)o3)C(=N)N2O1 | x | n | 29.8 | x | n | 87.4
O=[N+]([O-])c1cccc(-c2cc(-c3cc(Br)ccc3O)[nH]n2)c1 | 84 | n | 25 | n | n | n
CCOC(=O)C(=O)N(C)c1c(CC)nc2c(OCc3cc(Cl)cc(Cl)c3)cccn12 | x | n | n | x | n | x
Cc1ccc(SCC(=O)NC2CC2)cc1 | n | n | 27 | n | n | n
O=C(NC1CCCCN(Cc2cccc(Cl)c2)C1=O)c1cccs1 (stereo unspecified) | x | x | x | x | n | x
CC1(c2ccccc2)CC(C)(C)N2C(=O)C3(C(C#N)=C(N)Oc4cc(O)ccc43)c3cccc1c32 (stereo unspecified) | n | n | n | n | n | x
O=C1C(O)=C(O)C(=O)c2ccccc21 | x | n | 30 | x | n | n
CC[n+]1c(/C=C/C=C/N(C(C)=O)c2ccccc2)sc2ccccc21 | 89 | n | 45 | n | n | 44
CC(=O)Nc1sc(NC(=O)c2ccc(Cl)cc2)nc1-c1cccs1 | n | n | n | n | n | x
Cc1cccc(NC2=C(NCCO)C(=O)c3ccccc3C2=O)c1 | n | n | n | n | n | x
O=C(N/N=C/c1ccc(Br)s1)c1ccc([N+](=O)[O-])cc1 | n | n | 36 | n | n | 97
O=C(Nc1cccc([N+](=O)[O-])c1)NC1CCCCCCC1 | n | n | n | x | n | x
COc1ccccc1/C=N/Nc1cc(C)nc2ccc(C)cc12 | n | n | n | n | n | x
O=C(N/N=C/C(Br)=C/c1ccccc1)c1ccc([N+](=O)[O-])cc1 | n | n | 48 | n | n | 78
COc1ccc(-n2nc(C(=O)NCC(=O)Nc3ccccn3)c3ccccc3c2=O)cc1Cl | n | n | 51 | n | n | 61
COc1cc2c(C#N)c(N3CCN(C)CC3)nc(N)c2c(N)n1 | n | n | n | n | n | x
Cc1csc(NC(=O)CCCC(=O)O)c1-c1nc2ccccc2s1 | n | n | n | n | n | x
Cc1ccc(/C=N/NC(=O)CCCOc2ccc(Cl)cc2Cl)cc1[N+](=O)[O-] | n | n | 50 | n | n | 37
O=c1[nH]c(Nc2ccccc2)cc2cc(Br)ccc12 | n | n | 36.2 | n | n | n
O=C(CSc1ncnc2scc(-c3ccccc3)c12)N1CCN(Cc2ccc3c(c2)OCO3)CC1 | n | n | 31.3 | n | n | 46.1
O=C(COc1ccc(/C=N/NC(=O)c2ccncc2)cc1)Nc1ccccc1 | n | n | n | n | n | x
CCCCNC(=O)CNC(=O)c1nn(-c2ccc(OC)cc2OC)c(=O)c2ccccc12 | n | n | n | n | n | x
CCc1nnc(N/N=C/c2cc(Br)c(O)cc2O)n1N | n | n | n | n | n | x
O=C(Nc1ncc(Cc2ccccc2)s1)C1=NCCN1 | n | n | n | n | n | x
O=c1cc(-c2ccc(O)c(O)c2)oc2c1ccc1ccccc12 | x | n | 24.7 | x | n | n
COc1ccc(C(C)=O)cc1COC(=O)c1ccc2c(c1)OCCO2 | x | n | 28 | x | n | n
